Experiments:
[1] = molecular target: T1, Free fatty acid receptor 1 (Homo sapiens, UniProt O14842); assay: Agonist activity at human GPR40 expressed in CHO cells assessed as increase in intracellular calcium flux by Fluo-8 dye based FLIPR assay; type: functional, cell-based
In short: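 Stable CHO-GPR40 line (human receptor), seeded at 12,500 cells/well 24 h before assay. Cells were loaded 1 h with Fluo-8 calcium dye and read on FLIPR Tetra. Agonist response was taken as the maximum fluorescence change over baseline. Dose-response testing gave EC50 from fitted concentration-response curves, with GW9508 run alongside as positive control.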

[2] = molecular target: T1, Free fatty acid receptor 1; assay: Agonist activity at human GPR40 expressed in CHO cells assessed as increase in intracellular calcium flux at 5 uM by Fluo-8 dye based FLIPR assay relative to GW9508; type: functional, cell-based
[3] = molecular target: T2, Free fatty acid receptor 3 (Homo sapiens, UniProt O14843); assay: Agonist activity at human FFA3 receptor expressed in CHO cells assessed as increase in intracellular calcium flux by Fluo-8 dye based FLIPR assay; type: functional, cell-based
T2 sequence (O14843 whole entry): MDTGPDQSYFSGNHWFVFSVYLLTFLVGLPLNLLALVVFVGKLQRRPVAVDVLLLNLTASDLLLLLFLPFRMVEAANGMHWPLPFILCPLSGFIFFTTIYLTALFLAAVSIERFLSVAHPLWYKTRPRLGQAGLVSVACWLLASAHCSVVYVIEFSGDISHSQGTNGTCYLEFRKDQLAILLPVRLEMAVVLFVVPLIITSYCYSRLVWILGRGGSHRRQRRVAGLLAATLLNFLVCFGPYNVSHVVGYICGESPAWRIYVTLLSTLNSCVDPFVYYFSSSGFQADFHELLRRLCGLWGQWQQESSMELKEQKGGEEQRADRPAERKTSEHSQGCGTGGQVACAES
In short: (§1)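 Separate CHO lines stably expressing GPR41, GPR43 or GPR120 (from ECACC) were used for specificity screening in the same format as the FFA1 assay. Cells were plated at 12,500/well 24 h ahead, loaded 1 h with Fluo-8 calcium dye, and read on a FLIPR Tetra. Response was taken as the maximum fluorescence change over baseline.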

[4] = molecular target: T3, Free fatty acid receptor 2 (Homo sapiens, UniProt O15552); assay: Agonist activity at human FFA2 receptor expressed in CHO cells assessed as increase in intracellular calcium flux by Fluo-8 dye based FLIPR assay; type: functional, cell-based; in short: as §1
T3 sequence (O15552 whole entry): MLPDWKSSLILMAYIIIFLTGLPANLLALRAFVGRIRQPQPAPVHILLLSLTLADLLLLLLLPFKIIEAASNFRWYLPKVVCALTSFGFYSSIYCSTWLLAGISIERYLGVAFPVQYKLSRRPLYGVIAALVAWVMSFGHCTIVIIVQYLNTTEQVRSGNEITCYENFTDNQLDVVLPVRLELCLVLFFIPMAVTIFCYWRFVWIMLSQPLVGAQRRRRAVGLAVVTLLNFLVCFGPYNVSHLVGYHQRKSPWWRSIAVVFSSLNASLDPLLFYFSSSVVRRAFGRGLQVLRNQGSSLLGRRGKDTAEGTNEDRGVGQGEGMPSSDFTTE

[5] = molecular target: T4, Free fatty acid receptor 4 (Homo sapiens, UniProt Q5NUL3); assay: Agonist activity at human GPR120 expressed in CHO cells assessed as increase in intracellular calcium flux by Fluo-8 dye based FLIPR assay; type: functional, cell-based; in short: as §1
T4 sequence (Q5NUL3 whole entry): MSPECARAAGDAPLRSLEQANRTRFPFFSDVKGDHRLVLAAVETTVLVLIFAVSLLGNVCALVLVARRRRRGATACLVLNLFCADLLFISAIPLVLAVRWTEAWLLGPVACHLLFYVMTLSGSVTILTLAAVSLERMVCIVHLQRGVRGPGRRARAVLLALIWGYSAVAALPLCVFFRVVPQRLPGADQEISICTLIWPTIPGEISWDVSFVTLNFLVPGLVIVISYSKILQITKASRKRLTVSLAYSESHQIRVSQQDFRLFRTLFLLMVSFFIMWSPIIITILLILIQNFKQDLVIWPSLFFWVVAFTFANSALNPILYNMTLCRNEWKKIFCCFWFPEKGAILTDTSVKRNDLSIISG

[6] = Kinetic aqueous solubility of the compound in PBS buffer […] at pH 7.4 by UV-Visible spectrophotometric analysis; type: physicochemical; conditions: read-out: Kinetic_solubility
In short: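 Kinetic solubility: a 40 mM DMSO stock was diluted to a nominal 800 μM in duplicate in PBS (138 mM NaCl, 2.7 mM KCl, 10 mM K-phosphate, pH 7.4, 2% final DMSO). Samples were shaken 2 h at 25°C and then filtered. Filtrates were diluted 2-fold in methanol and quantified by UV scan (200-550 nm) against 0, 200 and 400 μM calibrants in 50% methanol/PBS. Values average n = 4.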

[7] = Half life in Balb/c mouse liver microsomes at 2 uM in presence of NADPH by HPLC-MS analysis; type: ADME, microsome
In short: (§2)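 Microsomes from pooled (50) perfused livers of male BALB/c mice, 0.42 mg protein/mL, in 100 mM K-phosphate pH 7.4 with MgCl2 3.3 mM, NADPH 3 mM, G6P 5.3 mM and G6PDH 0.67 U/ml. Compound was 2 μM (1.6% solvent) at 37°C, sampled at five points over 40 min in duplicate. Reactions were quenched with acetonitrile and analysed by HPLC-MS/MS. kel came from ln(AUC) vs time, T1/2 = 0.693/kel, and CLint was scaled per mg microsomes.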

[8] = Intrinsic clearance in Balb/c mouse liver microsomes at 2 uM in presence of NADPH by HPLC-MS analysis; type: ADME, microsome; in short: as §2
[9] = Apparent permeability from apical to basolateral direction in human Caco2 cells at 10 uM after 2 hrs by HPLC-MS analysis; type: ADME, cell-based; conditions: Caco-2
In short: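 Caco-2 cells were grown to 70–80% confluence, then seeded at 1x10⁵ cells/well on 24-well semipermeable inserts and washed twice with PBS. Compound was 10 μM in HBSS with 5,6 mM glucose and 10 mM HEPES, pH 7.4, applied apically in duplicate for 2 h at 37 °C. Receiver concentrations were measured by HPLC-MS, and Papp was computed from acceptor volume, insert area, time and acceptor/initial donor concentration.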

T1 sequence (O14842 whole entry): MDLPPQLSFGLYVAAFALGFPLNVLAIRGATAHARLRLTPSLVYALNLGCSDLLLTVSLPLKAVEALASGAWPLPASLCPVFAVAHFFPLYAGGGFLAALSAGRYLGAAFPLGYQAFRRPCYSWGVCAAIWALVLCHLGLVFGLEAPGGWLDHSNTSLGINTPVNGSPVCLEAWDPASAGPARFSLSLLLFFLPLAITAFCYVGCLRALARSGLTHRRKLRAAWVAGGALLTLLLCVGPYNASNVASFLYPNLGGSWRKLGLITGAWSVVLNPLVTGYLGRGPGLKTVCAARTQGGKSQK

| SMILES | EC50 [1] [nM] | %max [2] [%] | also measured |
| --- | --- | --- | --- |
| O=C(O)CCc1ccc(OCc2ccc(CN3CCC4(CC3)CC(CCOc3ccncc3)CCO4)cc2)cc1 (stereo not given) | 6100 | 48.5 |  |
| O=C(O)CCc1ccc(OCc2ccc(CN3CCC4(CC3)CC(CCOc3ccc(C(F)(F)F)cn3)CCO4)cc2)cc1 (stereo not given) | 33500 | 79.2 |  |
| O=C(O)CCc1ccc(OCc2ccc(CN3CCC4(CCCCO4)CC3)cc2)cc1 | > 20000 |  |  |
| O=C(O)CCc1ccc(OCc2ccc(CN3CCC4(CC3)CC(CCOc3ccc5ccccc5n3)CCO4)cc2)cc1 (stereo not given) | 2360 | 83.4 |  |
| O=C(O)CCc1ccc(OCc2ccc(CN3CCC4(CC3)CC(Oc3ccccn3)CCO4)cc2)cc1 (stereo not given) | 900 |  |  |
| O=C(O)CCc1ccc(OCc2ccc(CN3CCC4(CC3)CC(CCOc3cccnc3)CCO4)cc2)cc1 (stereo not given) | 2560 | 61.7 |  |
| O=C(O)CCc1ccc(OCc2ccc(CN3CCC4(CC3)CC(CCOc3ccc(F)cc3)CCO4)cc2)cc1 (stereo not given) | 2060 | 55 |  |
| Cc1nccnc1OCCC1CCOC2(CCN(Cc3ccc(COc4ccc(CCC(=O)O)cc4)cc3)CC2)C1 (stereo not given) | 1270 | 105 |  |

Continued by falling EC50 [1], values first:

| EC50 [1] [nM] | %max [2] [%] | SMILES | also measured |
| --- | --- | --- | --- |
| 3870 | 54.5 | O=C(O)CCc1ccc(OCc2ccc(CN3CCC4(CC3)CC(CCOc3ncccn3)CCO4)cc2)cc1 (stereo not given) |  |
| 1480 | 83.5 | O=C(O)CCc1ccc(OCc2ccc(CN3CCC4(CC3)CC(CCOc3cnccn3)CCO4)cc2)cc1 (stereo not given) |  |
| 1260 | 78.4 | O=C(O)CCc1ccc(OCc2ccc(CN3CCC4(CC3)CC(CCOc3ncnc5c3CCC5)CCO4)cc2)cc1 (stereo not given) |  |
| 1210 | 60.5 | O=C(O)CCc1ccc(OCc2ccc(CN3CCC4(CC3)CC(CCOc3nc(C5CC5)nc5c3CCC5)CCO4)cc2)cc1 (stereo not given) |  |
| 1140 | 80.2 | Cc1cnc(C)c(OCCC2CCOC3(CCN(Cc4ccc(COc5ccc(CCC(=O)O)cc5)cc4)CC3)C2)n1 (stereo not given) |  |
| 1110 | 110 | Cc1ccnc(OCCC2CCOC3(CCN(Cc4ccc(COc5ccc(CCC(=O)O)cc5)cc4)CC3)C2)c1 (stereo not given) |  |
| 260 | 100 | Cc1cccc(OCCC2CCOC3(CCN(Cc4ccc(COc5ccc(CCC(=O)O)cc5)cc4)CC3)C2)n1.Cl.Cl (stereo not given) | EC50 [3]: > 10000 nM; EC50 [4]: > 10000 nM; EC50 [5]: > 10000 nM; solubility kinetic [6]: 228 µM; half-life at 2 µM [7]: 22.9 min; CL int at 2 µM [8]: 72.8 µL/min/mg; Papp A→B at 2 h, 10 µM [9]: 7.3 ×10⁻⁶ cm/s |

Reference: ChEMBL document CHEMBL3992530, “Polar aromatic periphery increases agonist potency of spirocyclic free fatty acid receptor (GPR40) agonists inspired by LY2881835” (Eur J Med Chem, 2017)
